# Source: publication PMC11529822 (Lab on a Chip, 2024)
# Experiments:
# [1] = test system: MDA-MB-231, HepG2/C3A and HS-5 cells; assay: Tissue chip dose response, summary across all three compartments; assay type: cell-based; settings: Homo sapiens, read-out: IC50 values across all compartments
# How it was run: (§1)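 Tumour compartment: MDA-MB-231 spheroids (10 × 10^3 cells, formed 4 days before seeding) in 3.5 mg mL−1 collagen. Liver (HepG2/C3A) and stroma (HS-5) compartments: 15 × 10^3 single cells in the same collagen. Medium 1:1 EMEM:DMEM under rocker-driven gravity flow. Test compound medium from day 1, replenished every 2 days, 5 days total. Four concentrations including control, 2–4 replicates; single-dose runs at 50 μM. PrestoBlue 15% v/v, 1 h, ex 560/em 590 nm; AUC computed.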
# [2] = Tissue chip bone marrow stroma compartment: viability of HS-5 cells in collagen; assay type: cell-based, human; design: AUC HS-5: unit not given beside the values; settings: human
# How it was run: as §1
# [3] = Tissue chip liver compartment: viability of HepG2/C3A cells in collagen; assay type: cell-based, human; settings: human
# How it was run: as §1
# [4] = test system: MDA-MB-231 breast cancer cells; assay type: cell-based, human; settings: for IC50: Homo sapiens, MDA-MB-231, read-out: IC50 MDA-MB-231; for AUC MDA-MB-231: area under the dose-response curve, tissue chip, tumor compartment
# How it was run: as §1
# [5] = test system: HS-5 bone marrow stromal cells; assay: Tissue chip bone marrow stroma compartment: viability of HS-5 cells in collagen; assay type: cell-based, human; design: AUC HS-5: unit not given beside the values; settings: for IC50: Homo sapiens, HS5, read-out: IC50 HS-5; for AUC HS-5: area under the dose-response curve, tissue chip, bone marrow stroma compartment
# How it was run: as §1
# HepG2/C3A liver cells = assay: Tissue chip liver compartment: viability of HepG2/C3A cells in collagen; assay type: cell-based, human; settings: for IC50: Homo sapiens, HepG2/C3A, read-out: IC50 HepG2/C3A; for AUC HepG2/C3A: area under the dose-response curve, tissue chip, liver compartment
# How it was run: as §1
IC50 [1],IC50 [4],IC50 [5],IC50 (HepG2/C3A liver cells),Structure (SMILES),"viability at 5 days, 50 μM [2]","viability at 5 days, 50 μM [3]",AUC MDA-MB-231 [4],AUC HS-5 [5],AUC HepG2/C3A (HepG2/C3A liver cells)
1000 to 10000 nM,–,–,–,"O=c1[nH]cc(F)c(=O)[nH]1 [5-FU, 5-fluorouracil]",24%,20%,–,–,–
–,5.5 nM,4.6 nM,231 nM,"COc1cccc2c1C(=O)c1c(O)c3c(c(O)c1C2=O)C[C@@](O)(C(=O)CO)C[C@@H]3O[C@H]1C[C@H](N)[C@H](O)[C@H](C)O1 [Doxorubicin, doxorubicin]",–,–,0.47,0.45,0.72
–,0.06 nM,> 1000 nM,12.2 nM,"CC(=O)Nc1cccc(-n2c(=O)n(C3CC3)c(=O)c3c(Nc4ccc(I)cc4F)n(C)c(=O)c(C)c32)c1 [Trametinib, trametinib]",–,–,0.63,0.98,0.75
